Test results reported in ChEMBL document CHEMBL4304834, “3-Amino-chromanes and Tetrahydroquinolines as Selective 5-HT2B, 5-HT7, or σ1 Receptor Ligands” (ACS Med Chem Lett, 2019).

Assays:
[1] = molecular target: Beta-2 adrenergic receptor (Homo sapiens, UniProt P07550); assay: Displacement of [3H]-CGP12177 from human recombinant adrenergic Beta2 receptor expressed in Flp-In HEK cells after 90 mins by microbeta scintillation counting method; format: cell-based
In short: (§1)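 Radioligand binding run by the NIMH Psychoactive Drug Screening Program. […] Otherwise Ki comes from sigmoidal curve fits of triplicate measurements in a single experiment, or is averaged over repeated experiments each run in triplicate.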

[2] = molecular target: T1, Alpha-1A adrenergic receptor (Homo sapiens, UniProt P35348); assay: Displacement of [3H]-Prazosin from human recombinant adrenergic alpha1A receptor expressed in cells after 90 mins by microbeta scintillation counting method; format: cell-based
T1 sequence (P35348 whole entry): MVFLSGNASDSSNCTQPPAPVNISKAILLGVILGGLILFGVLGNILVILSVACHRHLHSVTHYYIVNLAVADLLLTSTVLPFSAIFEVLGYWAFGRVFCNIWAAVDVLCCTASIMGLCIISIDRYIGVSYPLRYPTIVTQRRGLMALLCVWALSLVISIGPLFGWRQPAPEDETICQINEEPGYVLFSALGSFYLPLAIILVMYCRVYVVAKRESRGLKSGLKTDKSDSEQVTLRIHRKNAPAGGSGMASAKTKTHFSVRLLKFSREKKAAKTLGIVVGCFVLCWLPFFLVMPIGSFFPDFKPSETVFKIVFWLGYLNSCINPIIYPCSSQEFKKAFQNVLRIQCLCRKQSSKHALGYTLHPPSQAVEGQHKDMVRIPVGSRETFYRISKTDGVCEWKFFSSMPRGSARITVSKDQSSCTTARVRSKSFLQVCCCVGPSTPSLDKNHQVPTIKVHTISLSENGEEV
In short: (§2)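 Radioligand binding was run by the NIMH Psychoactive Drug Screening Program. Compounds were first screened at 10 μM. Those giving ≥50% binding were taken to full competition curves. Ki is reported as pKi from a sigmoidal curve fit of triplicate measurements in a single experiment; the error is the curve-fit error.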

D(1B) dopamine receptor = D(1B) dopamine receptor (Homo sapiens, UniProt P21918); assay: Displacement of [3H]-SCH23390 from human recombinant dopamine D5 receptor expressed in HEKT cells after 90 mins by microbeta scintillation counting method; format: cell-based; in short: as §2
[3] = molecular target: Sigma non-opioid intracellular receptor 1 (Homo sapiens, UniProt Q99720); assay: Displacement of [3H]-Pentazocine from human recombinant sigma1 receptor expressed in HEKT cells after 90 mins by microbeta scintillation counting method; format: cell-based
D(3) dopamine receptor = D(3) dopamine receptor (Homo sapiens, UniProt P35462); assay: Displacement of [3H]-N-methylspiperone from human recombinant dopamine D3 receptor expressed in HEKT cells after 90 mins by microbeta scintillation counting method; format: cell-based
In short: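 Radioligand binding run by the NIMH Psychoactive Drug Screening Program. Otherwise Ki comes from sigmoidal curve fits of triplicate measurements in a single experiment, or is averaged over repeated experiments each run in triplicate.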

[4] = molecular target: T2, Alpha-1B adrenergic receptor (Homo sapiens) (UniProt P35368); assay: Displacement of [3H]-Prazosin from human recombinant adrenergic Alpha1B receptor expressed in HEKT cells at 10 uM after 90 mins by microbeta scintillation counting method relative to control; format: cell-based
T2 sequence (whole entry): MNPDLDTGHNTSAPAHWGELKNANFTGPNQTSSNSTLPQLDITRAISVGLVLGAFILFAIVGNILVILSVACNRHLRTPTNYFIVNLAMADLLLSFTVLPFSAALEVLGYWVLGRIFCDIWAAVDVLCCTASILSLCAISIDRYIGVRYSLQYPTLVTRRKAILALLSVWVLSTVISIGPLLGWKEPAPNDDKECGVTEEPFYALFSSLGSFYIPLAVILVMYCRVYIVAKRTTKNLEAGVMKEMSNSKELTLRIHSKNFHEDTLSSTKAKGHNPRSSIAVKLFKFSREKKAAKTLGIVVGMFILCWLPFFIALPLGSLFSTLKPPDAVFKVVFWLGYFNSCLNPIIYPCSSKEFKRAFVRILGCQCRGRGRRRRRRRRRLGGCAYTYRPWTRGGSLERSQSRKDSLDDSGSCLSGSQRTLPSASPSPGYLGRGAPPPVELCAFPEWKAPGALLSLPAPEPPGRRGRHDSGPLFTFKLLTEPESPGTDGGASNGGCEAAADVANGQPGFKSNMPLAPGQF

Rattus norvegicus = species on record: Rattus norvegicus; assay: Displacement of [3H]-PK11195 from PBR receptor in rat brain at 10 uM incubated for 90 mins by microbeta scintillation counting method relative to control; format: tissue-based; in short: as §1
[5] = molecular target: T3, Muscarinic acetylcholine receptor M1 (Homo sapiens) (UniProt P11229); assay: Displacement of [3H]-QNB/[3H]-NMS from human recombinant Muscarinic acetylcholine M1 receptor expressed in stable CHO cells at 10 uM after 90 mins by microbeta scintillation counting method relative to control; format: cell-based
T3 sequence (whole entry): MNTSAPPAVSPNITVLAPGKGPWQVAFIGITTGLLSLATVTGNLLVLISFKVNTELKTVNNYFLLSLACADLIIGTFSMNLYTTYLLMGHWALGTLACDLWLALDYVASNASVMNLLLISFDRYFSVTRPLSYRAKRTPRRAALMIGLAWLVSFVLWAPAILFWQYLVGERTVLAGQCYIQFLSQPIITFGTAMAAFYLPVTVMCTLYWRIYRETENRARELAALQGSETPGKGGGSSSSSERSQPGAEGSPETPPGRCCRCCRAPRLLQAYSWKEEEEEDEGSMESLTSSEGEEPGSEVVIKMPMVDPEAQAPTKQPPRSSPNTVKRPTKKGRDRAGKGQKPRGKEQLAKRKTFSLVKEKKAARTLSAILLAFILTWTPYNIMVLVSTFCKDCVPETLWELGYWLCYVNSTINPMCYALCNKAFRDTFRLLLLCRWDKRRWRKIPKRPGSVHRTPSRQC

[6] = molecular target: T4, Alpha-2C adrenergic receptor (Homo sapiens) (UniProt P18825); assay: Displacement of [3H]-Rauwolscine from human recombinant adrenergic Alpha2C receptor expressed in stable MDCK cells at 10 uM after 90 mins by microbeta scintillation counting method relative to control; format: cell-based
T4 sequence (whole entry): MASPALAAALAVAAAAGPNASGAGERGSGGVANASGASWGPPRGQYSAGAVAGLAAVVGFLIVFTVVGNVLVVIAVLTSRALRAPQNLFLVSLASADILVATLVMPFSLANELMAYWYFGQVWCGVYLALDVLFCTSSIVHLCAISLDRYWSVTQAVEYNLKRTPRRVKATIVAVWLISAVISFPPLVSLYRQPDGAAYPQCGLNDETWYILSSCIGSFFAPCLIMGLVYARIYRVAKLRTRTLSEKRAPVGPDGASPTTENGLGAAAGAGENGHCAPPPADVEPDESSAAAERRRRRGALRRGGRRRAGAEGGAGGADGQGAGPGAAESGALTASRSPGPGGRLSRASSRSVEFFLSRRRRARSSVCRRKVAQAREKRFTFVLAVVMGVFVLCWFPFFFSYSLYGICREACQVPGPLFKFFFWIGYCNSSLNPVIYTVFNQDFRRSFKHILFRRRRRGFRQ

Histamine H2 receptor = Histamine H2 receptor (Homo sapiens, UniProt P25021); assay: Displacement of [125I]-Iodoaminopotentidine from human recombinant histamine H2 receptor expressed in stable HEK cells at 10 uM after 90 mins by microbeta scintillation counting method relative to control; format: cell-based; in short: as §1
Chain of Histamine H2 receptor (P25021 whole entry): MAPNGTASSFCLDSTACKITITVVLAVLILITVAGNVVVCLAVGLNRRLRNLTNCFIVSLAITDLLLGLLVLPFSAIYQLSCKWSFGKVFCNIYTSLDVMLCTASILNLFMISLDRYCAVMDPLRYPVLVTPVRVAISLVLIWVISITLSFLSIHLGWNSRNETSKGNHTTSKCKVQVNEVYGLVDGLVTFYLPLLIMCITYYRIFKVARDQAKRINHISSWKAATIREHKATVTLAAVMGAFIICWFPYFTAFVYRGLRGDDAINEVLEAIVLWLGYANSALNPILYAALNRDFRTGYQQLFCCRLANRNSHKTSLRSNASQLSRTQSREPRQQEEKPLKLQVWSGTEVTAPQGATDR

Chain of Beta-2 adrenergic receptor (P07550 whole entry): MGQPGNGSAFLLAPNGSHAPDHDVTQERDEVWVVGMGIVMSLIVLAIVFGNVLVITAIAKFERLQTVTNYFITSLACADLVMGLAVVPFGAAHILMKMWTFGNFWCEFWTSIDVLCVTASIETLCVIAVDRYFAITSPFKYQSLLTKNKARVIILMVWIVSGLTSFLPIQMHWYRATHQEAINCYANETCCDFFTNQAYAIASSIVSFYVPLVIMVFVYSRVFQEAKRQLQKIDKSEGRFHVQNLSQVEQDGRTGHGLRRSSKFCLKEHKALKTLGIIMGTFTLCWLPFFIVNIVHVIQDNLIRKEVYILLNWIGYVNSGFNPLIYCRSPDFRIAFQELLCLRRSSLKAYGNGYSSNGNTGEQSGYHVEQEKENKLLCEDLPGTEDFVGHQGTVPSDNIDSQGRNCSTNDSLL
Chain of D(3) dopamine receptor (P35462 whole entry): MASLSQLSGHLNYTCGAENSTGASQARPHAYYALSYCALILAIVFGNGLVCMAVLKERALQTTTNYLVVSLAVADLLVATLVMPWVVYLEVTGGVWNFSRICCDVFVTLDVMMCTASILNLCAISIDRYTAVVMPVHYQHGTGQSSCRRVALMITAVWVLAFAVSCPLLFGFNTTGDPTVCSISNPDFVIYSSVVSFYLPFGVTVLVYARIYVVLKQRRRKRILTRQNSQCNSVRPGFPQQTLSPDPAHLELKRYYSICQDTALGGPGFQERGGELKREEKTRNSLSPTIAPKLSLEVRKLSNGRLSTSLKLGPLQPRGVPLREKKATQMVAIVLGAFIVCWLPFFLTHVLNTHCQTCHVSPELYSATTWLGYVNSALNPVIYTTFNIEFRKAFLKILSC
Chain of Sigma non-opioid intracellular receptor 1 (Q99720 whole entry): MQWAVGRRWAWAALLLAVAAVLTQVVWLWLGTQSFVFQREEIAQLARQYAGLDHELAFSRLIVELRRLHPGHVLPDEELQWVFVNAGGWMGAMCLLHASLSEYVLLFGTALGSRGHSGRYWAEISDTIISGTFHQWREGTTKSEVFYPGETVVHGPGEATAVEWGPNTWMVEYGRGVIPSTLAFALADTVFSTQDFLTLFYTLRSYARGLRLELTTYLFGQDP
Chain of D(1B) dopamine receptor (P21918 whole entry): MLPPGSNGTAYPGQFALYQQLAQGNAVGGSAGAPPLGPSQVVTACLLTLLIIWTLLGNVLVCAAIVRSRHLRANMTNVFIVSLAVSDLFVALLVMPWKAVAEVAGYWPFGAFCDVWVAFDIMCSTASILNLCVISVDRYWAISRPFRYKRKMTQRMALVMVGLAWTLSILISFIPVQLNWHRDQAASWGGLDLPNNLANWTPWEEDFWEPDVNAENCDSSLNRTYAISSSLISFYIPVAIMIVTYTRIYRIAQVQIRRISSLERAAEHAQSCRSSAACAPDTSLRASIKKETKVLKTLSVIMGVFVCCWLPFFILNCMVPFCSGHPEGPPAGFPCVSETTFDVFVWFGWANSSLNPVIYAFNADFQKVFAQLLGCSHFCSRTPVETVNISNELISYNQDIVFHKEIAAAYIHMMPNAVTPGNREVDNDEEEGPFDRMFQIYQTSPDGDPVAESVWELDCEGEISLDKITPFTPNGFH

SMILES	Ki [1] [µM]	Ki [2] [µM]	Ki (D(1B) dopamine receptor) [µM]	Ki ([3]; read-out: pKi (converted)) [µM]	Ki (D(3) dopamine receptor) [µM]	inhibition [4] [%]	inhibition (Rattus norvegicus) [%]	inhibition [5] [%]	inhibition [6] [%]	inhibition (Histamine H2 receptor) [%]	Ki ([3]; read-out: Ki) [µM]
CC[C@H]1c2ccccc2N(c2ccccc2)C[C@@]1(C)N (racemic)	> 10	1.58	> 10	0.316	–	–	–	–	–	–	–
C[C@@]12CN(c3ccccc3)c3ccccc3[C@@H]1CCN2 (racemic)	> 10	> 10	> 10	–	–	–	–	–	–	–	–
CC[C@H]1c2cc(C)ccc2OC[C@@]1(C)N (racemic)	> 10	> 10	> 10	1	> 10	< 50	< 50	< 50	< 50	< 50	–
COc1cc(OC)c2c(c1)OC[C@@]1(C)NCC[C@@H]21 (racemic)	0.575	> 10	> 10	–	> 10	< 50	< 50	< 50	< 50	< 50	0.044
CC[C@H]1c2cc(OC)ccc2CC[C@@]1(C)N (racemic)	5.01	> 10	> 10	0.126	> 10	< 50	< 50	< 50	< 50	< 50	–
